Results on one compound are retold here after ChEMBL document CHEMBL4765491, “Discovery of Potent and Selective Methylenephosphonic Acid CD73 Inhibitors” (J Med Chem, 2021).

A short description of data set [1]: Half life in Sprague-Dawley rat at 0.25 to 0.5 mg/kg, iv measured up to 24 hrs by LC-MS/MS analysis. The format is ADME, organism-based. As to conditions: in vivo, dose 0.25-0.5 mg/kg. The gist of the method: (§1)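 Male SD rats (0.27–0.30 kg), acclimated. Single IV bolus via femoral vein at 0.25 or 0.5 mg/kg in 31.6% DMA/36.8% ethanol/31.6% PEG. Jugular blood at predose, 5, 15, 30 min, 1, 2, 4, 6, 8, 24 h, collected into K2-EDTA; plasma spun at 4 °C, stored −80 °C until analysis.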

Data set [2] deals with T1, 5'-nucleotidase (Homo sapiens, UniProt P21589). As to the kind of experiment: Inhibition of soluble human CD73 incubated for 60 mins before addition of AMP and further incubated for 60 mins by colorimetric assay.
T1 sequence (P21589 whole entry): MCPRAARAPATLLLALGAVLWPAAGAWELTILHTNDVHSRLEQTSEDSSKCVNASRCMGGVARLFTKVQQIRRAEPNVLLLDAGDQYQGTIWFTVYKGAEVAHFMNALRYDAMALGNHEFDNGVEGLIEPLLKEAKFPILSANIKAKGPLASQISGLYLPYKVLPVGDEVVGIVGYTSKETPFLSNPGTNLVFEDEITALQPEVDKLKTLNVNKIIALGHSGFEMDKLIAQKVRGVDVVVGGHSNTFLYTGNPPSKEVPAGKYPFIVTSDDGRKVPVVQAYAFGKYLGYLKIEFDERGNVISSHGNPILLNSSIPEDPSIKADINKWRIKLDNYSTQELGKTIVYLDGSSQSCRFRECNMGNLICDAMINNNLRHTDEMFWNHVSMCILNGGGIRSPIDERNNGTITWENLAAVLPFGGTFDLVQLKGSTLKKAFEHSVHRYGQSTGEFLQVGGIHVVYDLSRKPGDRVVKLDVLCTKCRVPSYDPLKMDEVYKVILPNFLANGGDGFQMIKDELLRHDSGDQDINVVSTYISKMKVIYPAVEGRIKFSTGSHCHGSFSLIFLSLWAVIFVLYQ
The nature of data set [3]: Stability in human hepatocytes. The format is ADME, cell-based, Hepatocyte.
Data set [4] is described as follows: Stability in rat hepatocytes. The class given is ADME, cell-based, Hepatocyte.
For another data set, the target named is Adenosine receptor A2a (Homo sapiens, UniProt P29274). Nature of the data set: Inhibition of A2AR (unknown origin) expressed in CHO cells assessed as reduction in NECA-stimulated cellular cAMP levels incubated for 90 mins by FRET assay. The class given is functional, cell-based. Summed up:
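Tetracycline-induced CHO cells stably expressing ADORA2A, 2000 cells/well, preincubated with 20-point 1:2 compound dilutions (final 10–0 μM). Stimulated with 30 nM NECA, 30 min at 37 °C. Quenched with ULight-anti-cAMP in lysis buffer, then Eu-cAMP tracer added, 60 min at 37 °C. Inhibition read as change in cellular cAMP.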
(In general: Cyclic AMP is a second messenger, typically raised through Gs and lowered through Gi signalling.)

The target in data set [5] is T1, 5'-nucleotidase. As to the kind of experiment: Inhibition of CD73 in human SK-OV-3 cells incubated for 60 mins before addition of AMP and further incubated for 60 mins by colorimetric assay. The format is cell-based.
The target of data set [6] is T2, Ectonucleoside triphosphate diphosphohydrolase 2 (Homo sapiens, UniProt Q9Y5L3).
T2 sequence (Q9Y5L3 whole entry): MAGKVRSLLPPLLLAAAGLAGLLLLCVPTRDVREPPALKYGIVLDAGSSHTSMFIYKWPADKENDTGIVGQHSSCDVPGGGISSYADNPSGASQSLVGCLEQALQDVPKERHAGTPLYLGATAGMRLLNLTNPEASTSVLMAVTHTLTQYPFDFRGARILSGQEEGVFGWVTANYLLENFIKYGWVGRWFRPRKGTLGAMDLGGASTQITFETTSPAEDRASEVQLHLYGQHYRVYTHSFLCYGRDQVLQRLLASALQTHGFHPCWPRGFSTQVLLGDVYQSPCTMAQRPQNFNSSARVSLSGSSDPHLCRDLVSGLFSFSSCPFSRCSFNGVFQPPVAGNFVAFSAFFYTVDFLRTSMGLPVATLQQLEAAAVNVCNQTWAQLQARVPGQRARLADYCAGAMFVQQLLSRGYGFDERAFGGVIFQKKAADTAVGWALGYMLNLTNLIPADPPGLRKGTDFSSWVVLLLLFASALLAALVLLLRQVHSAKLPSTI
As to the kind of experiment: Inhibition of human NTPDase-2 expressed in CHO-K1 cells in presence of DNA/LTX mixture. The class given is cell-based. The gist of the method: (§2)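 CHO-K1 cells transfected overnight (Lipofectamine LTX) with NTPDase2, 3 or 8 plasmid, then harvested into HEPES pH 7.4 buffer. 10,000 cells/well, 2% DMSO, 16-point 1:3 compound dilutions (final 10–0 μM), 1 h preincubation at 37 °C. ATP added at 25 (NTPDase2), 15 (NTPDase3) or 30 μM (NTPDase8), 50 min at 37 °C. Phosphate read with PiColorLock Gold at 620 nm.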

The target in data set [7] is T3, Ectonucleoside triphosphate diphosphohydrolase 3 (Homo sapiens, UniProt O75355).
T3 sequence (O75355 whole entry): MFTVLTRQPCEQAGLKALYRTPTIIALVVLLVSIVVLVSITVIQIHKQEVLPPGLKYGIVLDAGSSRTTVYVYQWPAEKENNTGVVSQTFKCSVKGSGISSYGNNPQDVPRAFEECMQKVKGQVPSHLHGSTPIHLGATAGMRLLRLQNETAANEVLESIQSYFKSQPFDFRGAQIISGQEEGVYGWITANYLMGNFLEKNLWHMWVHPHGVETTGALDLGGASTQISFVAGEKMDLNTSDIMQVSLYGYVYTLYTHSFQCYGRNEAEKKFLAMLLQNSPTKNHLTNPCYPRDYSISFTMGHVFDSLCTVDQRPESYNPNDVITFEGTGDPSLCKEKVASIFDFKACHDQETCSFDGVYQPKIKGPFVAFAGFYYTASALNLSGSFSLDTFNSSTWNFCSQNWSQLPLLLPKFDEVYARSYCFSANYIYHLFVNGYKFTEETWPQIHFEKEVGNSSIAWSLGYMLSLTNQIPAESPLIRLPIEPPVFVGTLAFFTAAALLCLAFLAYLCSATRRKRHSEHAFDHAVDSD
As to the kind of experiment: Inhibition of human NTPDase-3 expressed in CHO-K1 cells in presence of DNA/LTX mixture. The class given is cell-based. The gist of the method:
as §2

Data set [8] in a line: Stability in mouse hepatocytes. The class given is ADME, cell-based, Hepatocyte.
Data set [9] in a line: Clearance in Sprague-Dawley rat at 0.25 to 0.5 mg/kg, iv measured up to 24 hrs by LC-MS/MS analysis. The format is ADME, organism-based. As to conditions: in vivo, dose 0.25-0.5 mg/kg. The gist of the method:
as §1

Data set [10] addresses T4, Ectonucleoside triphosphate diphosphohydrolase 8 (Homo sapiens, UniProt Q5MY95).
T4 sequence (Q5MY95 whole entry): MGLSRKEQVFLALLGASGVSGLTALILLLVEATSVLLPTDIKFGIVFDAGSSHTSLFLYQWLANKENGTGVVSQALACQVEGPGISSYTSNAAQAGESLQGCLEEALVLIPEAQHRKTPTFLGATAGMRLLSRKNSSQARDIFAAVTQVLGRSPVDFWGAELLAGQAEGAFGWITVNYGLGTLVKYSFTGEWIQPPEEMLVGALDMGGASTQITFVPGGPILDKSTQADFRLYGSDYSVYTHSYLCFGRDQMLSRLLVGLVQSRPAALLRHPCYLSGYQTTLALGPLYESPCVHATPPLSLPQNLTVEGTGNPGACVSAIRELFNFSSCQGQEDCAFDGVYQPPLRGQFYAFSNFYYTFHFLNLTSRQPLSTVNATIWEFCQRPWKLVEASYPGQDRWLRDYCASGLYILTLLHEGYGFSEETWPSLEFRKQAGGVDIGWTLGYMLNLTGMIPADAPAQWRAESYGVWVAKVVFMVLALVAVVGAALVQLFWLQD
Nature of the data set: Inhibition of human NTPDase-8 expressed in CHO-K1 cells in presence of DNA/LTX mixture. The format is cell-based. The gist of the method: as §2

Bounds are passed on as bounds.

Chain of Adenosine receptor A2a (P29274 whole entry): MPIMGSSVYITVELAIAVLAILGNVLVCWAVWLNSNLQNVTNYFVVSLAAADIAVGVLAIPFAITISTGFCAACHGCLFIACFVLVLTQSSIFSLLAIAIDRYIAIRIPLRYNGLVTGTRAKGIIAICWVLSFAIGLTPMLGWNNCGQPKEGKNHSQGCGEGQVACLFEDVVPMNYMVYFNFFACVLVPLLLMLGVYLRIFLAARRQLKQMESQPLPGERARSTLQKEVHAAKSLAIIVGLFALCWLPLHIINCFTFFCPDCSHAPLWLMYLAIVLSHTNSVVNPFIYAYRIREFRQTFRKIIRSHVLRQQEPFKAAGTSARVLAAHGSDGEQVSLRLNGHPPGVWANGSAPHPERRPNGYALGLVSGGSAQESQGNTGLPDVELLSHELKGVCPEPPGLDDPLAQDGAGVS

`O=P(O)(O)COC[C@H]1O[C@@H](n2ncc3c(NC4CCCC4)nc(Cl)nc32)[C@H](O)[C@@H]1O` showed a half-life in data set [1] of 72 min. For the same compound, the 50% inhibitory concentration (IC50) on 5'-nucleotidase [2] was 0.86 nM; on Adenosine receptor A2a it was more than 10 µM; at 5'-nucleotidase [5], 0.55 nM; in data set [6] it was more than 10 µM; in [7], more than 10 µM; in [10] it was more than 10 µM. In addition, the Stabilty result in data set [3], in data set [4] and in data set [8] was “Stable” in each case. Besides, in data set [9], the clearance is 2.17 mL/min/kg.

As a reminder, the half-life is how long it takes for the measured level to halve. High values mean slow decline, low ones rapid decline. As a reminder, the IC50 is the concentration that inhibits the measured activity by half. The clearance is the volume of plasma or blood freed of the substance per unit of time.
